ChEMBL document CHEMBL4130411, “Arylthiazole antibiotics targeting intracellular methicillin-resistant Staphylococcus aureus (MRSA) that interfere with bacterial cell wall synthesis” (Eur J Med Chem, 2017)
In brackets after ≈: the same amount, converted by molar mass. Activity calls are given as the source filed them. The calls are words filed in the database; no cut-off is given here.

Experiments:
[1] = system: Staphylococcus aureus; assay: Antibacterial activity against methicillin-resistant Staphylococcus aureus USA300 NRS384 after 20 hrs by broth microdilution assay; format: functional; settings: USA300 NRS384, 20 h
[2] = system: Staphylococcus aureus; assay: Antibacterial activity against vancomycin-resistant Staphylococcus aureus isolate 4 after 20 hrs by broth microdilution assay; format: functional; settings: isolate 4, 20 h
[3] = system: Staphylococcus aureus; assay: Antibacterial activity against vancomycin-resistant Staphylococcus aureus isolate 10 after 20 hrs by broth microdilution assay; format: functional; settings: isolate 10, 20 h
[4] = system: Staphylococcus aureus; assay: Bactericidal activity against Staphylococcus aureus RN4220 NRS107 incubated for 20 hrs followed by replating on tryptic soy agar plates and further incubated for 18 hrs by broth microdilution assay; format: functional
[5] = system: Staphylococcus aureus; assay: Bactericidal activity against methicillin-resistant Staphylococcus aureus NRS123 (USA400) incubated for 20 hrs followed by replating on tryptic soy agar plates and further incubated for 18 hrs by broth microdilution assay; format: functional
[6] = system: Staphylococcus aureus; assay: Bactericidal activity against methicillin-resistant Staphylococcus aureus USA100 NRS382 incubated for 20 hrs followed by replating on tryptic soy agar plates and further incubated for 18 hrs by broth microdilution assay; format: functional
[7] = system: Staphylococcus aureus; assay: Bactericidal activity against methicillin-resistant Staphylococcus aureus USA200 NRS383 incubated for 20 hrs followed by replating on tryptic soy agar plates and further incubated for 18 hrs by broth microdilution assay; format: functional
[8] = system: Staphylococcus aureus; assay: Bactericidal activity against methicillin-resistant Staphylococcus aureus USA300 NRS384 incubated for 20 hrs followed by replating on tryptic soy agar plates and further incubated for 18 hrs by broth microdilution assay; format: functional
[9] = system: Staphylococcus aureus; assay: Bactericidal activity against vancomycin-resistant Staphylococcus aureus isolate 4 incubated for 20 hrs followed by replating on tryptic soy agar plates and further incubated for 18 hrs by broth microdilution assay; format: functional
[10] = system: Staphylococcus aureus; assay: Bactericidal activity against vancomycin-resistant Staphylococcus aureus isolate 10 incubated for 20 hrs followed by replating on tryptic soy agar plates and further incubated for 18 hrs by broth microdilution assay; format: functional
Summary of the method: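 From MIC wells without visible growth, an aliquot was spotted onto Tryptic soy agar and incubated at 37 °C for at least 18 h; MBC = lowest concentration inhibiting 99.9% of bacterial growth.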

[11] = system: Staphylococcus aureus; assay: Bactericidal activity against methicillin-resistant Staphylococcus aureus NRS123 (USA400) assessed as time required for complete bacterial elimination by time-kill assay; format: functional
[12] = system: HaCaT; assay: Cytotoxicity against human HaCaT cells assessed as reduction in cell viability up to 32 ug/ml after 2 hrs by MTS assay; format: cell-based
Summary of the method: (§1)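 Cells were HaCaT keratinocytes or J774 murine macrophages, grown in DMEM with 10% FBS at 37 °C, 5% CO2. They were exposed in triplicate to 8, 16, 32 and 64 µg/mL for 2 h, with DMSO-matched controls. MTS was then added for 4 h and absorbance read at 490 nm. Viability is expressed as % of DMSO-treated cells, mean ± SD.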

[13] = system: J774; assay: Cytotoxicity against mouse J774 cells assessed as reduction in cell viability up to 16 ug/ml after 2 hrs by MTS assay; format: cell-based; settings: j774, 2 h; summary of the method: as §1
[14] = system: Staphylococcus aureus; assay: Antibacterial activity against methicillin-resistant Staphylococcus aureus NRS123 (USA400) infected in mouse J774 cells assessed as reduction in bacterial colony forming units at 16 ug/ml after 4 hrs; format: functional, organism-based
Summary of the method: (§2)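 J774 macrophages in DMEM + 10% FBS, 37 °C, 5% CO2, infected with USA400 at MOI ~100:1; after 1 h, gentamicin (50 µg/mL) wash; agent at 16 µg/mL in triplicate; at time point, gentamicin wash, lysis in 0.1% Triton X-100, serial dilution, TSA plating 18-22 h at 37 °C; % CFU/mL reduction versus untreated; t-test.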

[15] = system: Staphylococcus aureus; assay: Antibacterial activity against methicillin-resistant Staphylococcus aureus NRS123 (USA400) infected in mouse J774 cells assessed as reduction in bacterial colony forming units at 16 ug/ml after 24 hrs relative to control; format: functional; design: scale not given: the % may be the effect or the level left; summary of the method: as §2
[16] = system: Staphylococcus aureus; assay: Antibacterial activity against methicillin-resistant Staphylococcus aureus USA300 NRS384 infected in Caenorhabditis elegans AU37 assessed as reduction in bacterial burden at 20 ug/ml after 18 hrs by microscopic analysis; format: functional; design: scale not given: the % may be the effect or the level left
[17] = system: Staphylococcus aureus; assay: Inhibition of cell wall synthesis in Staphylococcus aureus RN4220 NRS107 assessed as UDP-N-acetylmuramyl pentapeptide formation at 10 times MIC incubated for 30 mins by HPLC-MS analysis; format: functional, organism-based
[18] = system: Bacillus subtilis; assay: Inhibition of cell wall biosynthesis in Bacillus subtilis assessed as induction of small bulges formation at 3.5 ug/ml incubated for 2 hrs in presence of osmotic stabilising agent MSM by FM-4-64 staining based assay; format: functional, organism-based
Summary of the method: (§3)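 B. subtilis grown in LB at 37 °C to OD600 ~0.2, then treated with or without the osmotic stabiliser MSM for 2 h; stained with FM 4-64 (1 µg/mL, membranes), DAPI (1 µg/mL, DNA) and SYTOX Green (1 µg/mL, lysis); imaged by deconvolution fluorescence microscopy.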

[19] = system: Bacillus subtilis; assay: Inhibition of cell wall biosynthesis in Bacillus subtilis assessed as induction of formation of misshapen cells at 3.5 ug/ml incubated for 2 hrs in presence of osmotic stabilising agent MSM by FM-4-64 staining based assay; format: functional, organism-based; summary of the method: as §3
[20] = system: Staphylococcus aureus; assay: Selectivity ratio of MBC99.9 for Staphylococcus aureus RN4220 NRS107 to MIC for Staphylococcus aureus RN4220 NRS107; format: functional
[21] = system: Staphylococcus aureus; assay: Selectivity ratio of MBC99.9 for methicillin-resistant Staphylococcus aureus NRS123 (USA400) to MIC for methicillin-resistant Staphylococcus aureus NRS123 (USA400); format: functional
[22] = system: Staphylococcus aureus; assay: Selectivity ratio of MBC99.9 for methicillin-resistant Staphylococcus aureus USA100 NRS382 to MIC for methicillin-resistant Staphylococcus aureus USA100 NRS382; format: functional
[23] = system: Staphylococcus aureus; assay: Selectivity ratio of MBC99.9 for methicillin-resistant Staphylococcus aureus USA200 NRS383 to MIC for methicillin-resistant Staphylococcus aureus USA200 NRS383; format: functional
[24] = system: Staphylococcus aureus; assay: Selectivity ratio of MBC99.9 for methicillin-resistant Staphylococcus aureus USA300 NRS384 to MIC for methicillin-resistant Staphylococcus aureus USA300 NRS384; format: functional
[25] = Half life in human liver microsomes in presence of NADPH by LC-MS/MS analysis; format: ADME, microsome; settings: microsomes
Summary of the method: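 Human liver microsomal protein was incubated in duplicate at 37 °C in 100 mM potassium phosphate, 2 mM NADPH, 3 mM MgCl2, pH 7.4. Samples were taken at 0, 10, 20, 40 and 60 min and stopped with ice-cold methanol containing an internal standard. Half-life was derived from depletion. CLint = ln(2)/(T1/2 × microsomal protein concentration).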

[26] = Half life in human liver microsomes in absence of NADPH by LC-MS/MS analysis; format: ADME, microsome
Summary of the method: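 Human liver microsomes were incubated in duplicate at 37 °C in 100 mM potassium phosphate with 3 mM MgCl2, pH 7.4, without NADPH to detect NADPH-free degradation. Aliquots were taken at 0, 10, 20, 40 and 60 min and quenched in ice-cold methanol containing an internal standard, then held at least 10 min at -20 °C before water was added. Half-life was taken from compound depletion.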

[27] = Selectivity ratio of cytotoxicity against human HaCaT cells to MIC for Staphylococcus aureus RN4220 NRS107; format: toxicity, cell-based
[28] = Selectivity ratio of cytotoxicity against human HaCaT cells to MIC for methicillin-resistant Staphylococcus aureus NRS123 (USA400); format: toxicity, cell-based
[29] = Selectivity ratio of cytotoxicity against human HaCaT cells to MIC for methicillin-resistant Staphylococcus aureus USA100 NRS382; format: toxicity, cell-based
[30] = Selectivity ratio of cytotoxicity against human HaCaT cells to MIC for methicillin-resistant Staphylococcus aureus USA200 NRS383; format: toxicity, cell-based
[31] = Selectivity ratio of cytotoxicity against human HaCaT cells to MIC for methicillin-resistant Staphylococcus aureus USA300 NRS384; format: toxicity, cell-based
[32] = system: Staphylococcus aureus; assay: Antibacterial activity against methicillin-resistant Staphylococcus aureus USA300 NRS384 infected in Caenorhabditis elegans AU37 assessed as reduction in bacterial burden at 20 ug/ml after 18 hrs by microscopic analysis relative to vancomycin; format: functional
[33] = system: Staphylococcus aureus; assay: Potentiation of vancomycin-induced antibacterial activity against vancomycin-resistant Staphylococcus aureus isolate 10 assessed as vancomycin MIC after 20 to 22 hrs by broth microdilution assay (reference value: […]); format: functional
[34] = system: Staphylococcus aureus; assay: Potentiation of vancomycin-induced antibacterial activity against vancomycin-resistant Staphylococcus aureus isolate 10 assessed as reduction in vancomycin MIC after 20 to 22 hrs by broth microdilution assay relative to vancomycin alone; format: functional
[35] = system: Bacillus subtilis; assay: Inhibition of cell wall biosynthesis in Bacillus subtilis at 4 times MIC incubated for 2 hrs by SYTOX Green staining-based assay

Cc1nc(-c2ccc3ccccc3c2)sc1-c1cnc(NC(=N)N)s1
MIC [1]: 4 µg/mL (≈ 10.9 µM)
MIC [2]: 4 µg/mL (≈ 10.9 µM)
MIC [3]: 4 µg/mL (≈ 10.9 µM)
MBC [4]: 4 µg/mL (≈ 10.9 µM)
MBC [5]: 4 µg/mL (≈ 10.9 µM)
MBC [6]: 2 µg/mL (≈ 5.47 µM)
MBC [7]: 2 µg/mL (≈ 5.47 µM)
MBC [8]: 4 µg/mL (≈ 10.9 µM)
MBC [9]: 4 µg/mL (≈ 10.9 µM)
MBC [10]: 4 µg/mL (≈ 10.9 µM)
Time [11]: <=4 hr
Activity [12]: Non-Toxic
Activity [13]: Non-Toxic
Activity [14]: inactive
Activity [15]: 81%
Activity [16]: 30%
inhibition [17]: Active
inhibition [18]: Active
inhibition [19]: Active
selectivity ratio [20]: 2
selectivity ratio [21]: 2
selectivity ratio [22]: 2
selectivity ratio [23]: 1
selectivity ratio [24]: 1
t1/2 [25]: 2.23 h
t1/2 [26]: > 4 h
selectivity ratio [27]: 4 to 16
selectivity ratio [28]: 4 to 16
selectivity ratio [29]: 4 to 16
selectivity ratio [30]: 4 to 16
selectivity ratio [31]: 4 to 16
fold change (FC) [32]: 3
MIC [33]: 1 µg/mL
fold change (FC) [34]: 512
inhibition [35]: Active
